Results from different studies.
Lines come from different studies, so protocols differ.
MAOB: Amine oxidase [flavin-containing] B (MAOB, Homo sapiens, UniProt P27338)

| Compound | target | observed | mode | technique | notes | IC50 [µM] |
| --- | --- | --- | --- | --- | --- | --- |
| C#CCNc1nc(NCCCCC2CCN(Cc3ccccc3)CC2)c(C#N)cc1C#N | MAOB | enzyme activity | inhibitor | fluorescence | with preincubation | > 50 |
| COc1cccc(CO)c1 | MAOB | enzyme activity | inhibitor | fluorescence |  | > 10 |
| C#CCNc1nc(NCCCC2CCN(Cc3ccccc3)CC2)c(C#N)cc1C#N | MAOB | enzyme activity | inhibitor | fluorescence | with preincubation | > 100 |
| CC[C@H](C)[C@H](NC(=O)[C@H](Cc1c[nH]c2ccccc12)NC(=O)[C@H](C)NC(=O)[C@@H]1CSCC(=O)N[C@@H](Cc2ccc(O)cc2)C(=O)NCC(=O)N[C@@H](CCC(N)=O)C(=O)N[C@@H](CO)C(=O)N[C@@H](Cc2c[nH]cn2)C(=O)N[C@@H](CO)C(=O)N[C@@H](C)C(=O)N[C@@H](Cc2c[nH]c3ccccc23)C(=O)N1)C(=O)N[C@@H](CC(N)=O)C(=O)N[C@@H](Cc1ccc(O)cc1)C(=O)N[C@@H](CC(N)=O)C(=O)N1CCC[C@H]1C(N)=O | Pancreatic alpha-amylase (Homo sapiens, UniProt P04746) | enzyme activity | inhibitor | absorbance |  | 6 |
| O=c1c2ccccc2[nH]c(=S)n1-c1ccccc1 | Serine protease 1 (PRSS1, Bos taurus, UniProt P00760) | enzyme activity | inhibitor |  |  | 84.5 |
| CCCCNNC(=O)c1ccc(Br)cc1 | Histone deacetylase 9 (HDAC9, Homo sapiens, UniProt Q9UKV0) | enzyme activity | inhibitor | fluorescence |  | > 100 |
| CC(C)(C)c1ccc(NC(=O)c2ncn(CC(=O)NCc3ccc4c(c3)OCO4)n2)cc1 | Histone-lysine N-methyltransferase SUV39H2 (SUV39H2, Homo sapiens, UniProt Q9H5I1) | enzyme activity | inhibitor |  |  | > 250 |
| C#CCNc1nc(NCCCCC2CCN(Cc3ccccc3)CC2)c(C#N)c(-c2ccccc2)c1C#N | MAOB | enzyme activity | inhibitor | fluorescence | with preincubation | > 100 |
| Cc1cc(SCc2sc(-c3ccc(C(F)(F)F)c(F)c3)nc2C)ccc1OCC(=O)O | Retinoic acid receptor RXR-alpha (RXRA, Homo sapiens, UniProt P19793) | reporter gene | antagonist | luciferase |  | 22.9 |
| CSCC[C@@H]1NC(=O)[C@H](CC(N)=O)NC(=O)[C@H](CCCNC(=N)N)NC(=O)[C@H]([C@@H](C)O)NC(=O)[C@H](Cc2ccc(O)cc2)NC(=O)[C@@H](NC(=O)[C@H](C)N)CSSC[C@@H](C(N)=O)NC(=O)[C@H](CCC(N)=O)NC(=O)[C@H](CC(N)=O)NC1=O | Lysine-specific demethylase 4C (KDM4C, Homo sapiens, UniProt Q9H3R0) | enzyme activity | inhibitor | TR-FRET |  | 406 |
| C#CCN(C)c1nc(NCCCC2CCN(Cc3ccccc3)CC2)c(C#N)cc1C#N | MAOB | enzyme activity | inhibitor | fluorescence | with preincubation | 6.11 |
| O=[N+]([O-])c1cc(Cl)c(O)c(Cl)c1 | Sulfotransferase 1A1 (SULT1A1, Homo sapiens, UniProt P50225) | enzyme activity | inhibitor |  |  | 0.245 |
